Laboratory results as given in ChEMBL document CHEMBL1140343, “3-Alkylamino-4H-1,2,4-benzothiadiazine 1,1-dioxides as ATP-sensitive potassium channel openers: effect of 6,7-disubstitution on potency and tissue selectivity” (J Med Chem, 2005).

Assays:
Rattus norvegicus [1] = organism: Rattus norvegicus; assay: Percent residual insulin release in rat pancreatic islets upon incubation with the compound (10 uM) at 37 degree C for 90 mins; assay type: functional
Procedure, shortened: (§1)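 Islets isolated by collagenase digestion from fed Wistar rats (180–220 g); groups of 10 preincubated 30 min at 37 °C in bicarbonate-buffered salt medium with 2.8 mM glucose and 0.5% albumin, gassed O2/CO2 95:5. Then incubated 90 min at 37 °C with 16.7 mM glucose plus drug. Insulin measured by radioimmunoassay; release expressed as % of drug-free 16.7 mM glucose control. IC50 estimated.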

Rattus norvegicus [2] = organism: Rattus norvegicus; assay: Concentration required to inhibit insulin release in rat pancreatic islets by 50% upon incubation with the compound at 37 degree C for 90 mins; assay type: functional, organism-based; details: 1.5 h; procedure, shortened: as §1
Rattus norvegicus [3] = organism: Rattus norvegicus; assay: Ratio of EC50 required to relax KCl induced rat aorta ring contractions to that of IC50 required to inhibit insulin release in rat pancreatic islets; assay type: functional
Rattus norvegicus [4] = organism: Rattus norvegicus; assay: Percent residual insulin release in rat pancreatic islets upon incubation with the compound (1 uM) at 37 degree C for 90 mins; assay type: functional; procedure, shortened: as §1
Rattus norvegicus [5] = organism: Rattus norvegicus; assay: Concentration required to relax KCl induced rat aorta ring contractions by 50% upon incubation with the compound at 37 degree C for 90 mins; assay type: functional, organism-based; details: 1.5 h
Procedure, shortened: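 Endothelium-denuded transverse aortic rings (3–4 mm) from fed Wistar rats (180–220 g); isometric tension recorded by force transducer. After 60 min equilibration, rings contracted with 30 mM KCl; at stable tension, drug added cumulatively until maximal relaxation or 0.3 mM. Relaxation expressed as % of KCl contraction; EC50 taken from dose–response curves; mean ± SEM (n).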

Rattus norvegicus [6] = organism: Rattus norvegicus; assay: Percent residual insulin release in rat pancreatic islets upon incubation with the compound (0.1 uM) at 37 degree C for 90 mins; assay type: functional; procedure, shortened: as §1
Rattus norvegicus [7] = organism: Rattus norvegicus; assay: Percent residual insulin release in rat pancreatic islets upon incubation with the compound (50 uM) at 37 degree C for 90 mins; assay type: functional; procedure, shortened: as §1

Row | Structure (SMILES) | Release (Rattus norvegicus [1]) [%] | IC50 (Rattus norvegicus [2]) [µM] | Selectivity (Rattus norvegicus [3]) | Release (Rattus norvegicus [4]) [%] | EC50 (Rattus norvegicus [5]) [µM] | Release (Rattus norvegicus [6]) [%] | Release (Rattus norvegicus [7]) [%]
1 | COc1ccc2c(c1)S(=O)(=O)NC(NC(C)C)=N2 | 8.5 | 1.75 | 156.6 | 67.6 | – | – | –
2 | CC(C)NC1=NS(=O)(=O)c2cc(F)c(Cl)cc2N1 | 7 | 0.16 | 259.4 | 5.7 | 41.5 | 64.4 | –
3 | COc1cc2c(cc1Cl)NC(NC(C)C)=NS2(=O)=O | 7.7 | 0.24 | 154.2 | 20.6 | 37 | 73.8 | –
4 | COc1cc2c(cc1Cl)NC(NC1CCC1)=NS2(=O)=O | 9.2 | 0.51 | 45.9 | 38.1 | 23.4 | 90 | –
5 | C=CCNC1=Nc2cc(Cl)c(Cl)cc2S(=O)(=O)N1 | 13.5 | 1.89 | 0.63 | 68.5 | 1.2 | – | –
6 | CCCNC1=NS(=O)(=O)c2cc(F)c(Cl)cc2N1 | 7.5 | 0.52 | 87.1 | 37.6 | 45.3 | 92 | –
7 | CC(C)NC1=NS(=O)(=O)c2cc(Cl)c(Cl)cc2N1 | 6.3 | 0.28 | 8.2 | 13.2 | 2.3 | 84.9 | –
8 | CC(C)NC1=NS(=O)(=O)c2cc(F)ccc2N1 | 3.7 | 0.76 | 56.7 | 47.3 | 43.1 | 96.9 | –
9 | CCNC1=NS(=O)(=O)c2cc(F)c(F)cc2N1 | 10.5 | 0.37 | 180.3 | 22 | 66.7 | 94.5 | –
10 | CCNC1=NS(=O)(=O)c2cc(Br)c(Cl)cc2N1 | 7.9 | 0.27 | 12.2 | 19.7 | 3.3 | 79.5 | –
11 | O=S1(=O)N=C(NC2CCC2)Nc2cc(NC3CCC3)c(F)cc21 | – | – | – | – | – | – | 88.6
12 | CCCNC1=NS(=O)(=O)c2cc(F)c(NCCC)cc2N1 | – | – | – | – | – | – | 104.1
13 | O=S1(=O)NC(NC2CCC2)=Nc2cc(Cl)c(Br)cc21 | 9.5 | 1.21 | 5.5 | 57.2 | 6.6 | – | –
14 | CCCNC1=NS(=O)(=O)c2cc(Cl)c(Cl)cc2N1 | 9.9 | 1.37 | 3.4 | 60.2 | 4.7 | – | –
15 | CCCCCCNC1=NS(=O)(=O)c2cc(Cl)c(Cl)cc2N1 | 95.2 | – | – | – | > 300 | – | –
16 | O=S1(=O)NC(NC2CC2)=Nc2cc(Cl)c(Cl)cc21 | 17.6 | 3.34 | >9 | 92.5 | > 30 | – | –
17 | CCNC1=NS(=O)(=O)c2cc(F)c(Cl)cc2N1 | 12.7 | 0.2 | 212 | 7.3 | 42.4 | 73.1 | –
18 | CCNC1=NS(=O)(=O)c2cc(Cl)c(Cl)cc2N1 | 9.1 | 0.25 | 4 | 8.5 | 1 | 83.4 | –
19 | CC(C)NC1=NS(=O)(=O)c2cc(Br)ccc2N1 | 8.1 | 0.47 | 10.2 | 34.9 | 4.8 | 91 | –
20 | CC1=Nc2ccc(Cl)cc2S(=O)(=O)N1 [DIAZOXIDE] | 73.9 | – | 1 | 87.5 | – | – | –
21 | CC(C)NC1=NS(=O)(=O)c2cc(Cl)ccc2N1 | 4.9 | 0.73 | 49.7 | 36.2 | – | 90.4 | –
22 | O=S1(=O)N=C(NC2CCC2)Nc2cc(Cl)c(F)cc21 | 12.8 | 0.23 | 173.5 | 15.3 | 39.9 | 74.5 | –
23 | CC(C)NC1=NS(=O)(=O)c2cc(F)c(F)cc2N1 | 6.1 | 0.3 | 341.3 | 22.9 | 102 | 81.6 | –
24 | CC(C)NC1=NS(=O)(=O)c2cc(F)c(NC(C)C)cc2N1 | – | – | – | – | > 200 | – | 70.1
25 | CC(C)NC1=NS(=O)(=O)c2cc(Br)c(Cl)cc2N1 | 7.5 | 0.26 | 21.5 | 25.7 | 5.6 | 73.3 | –
26 | CCNC1=NS(=O)(=O)c2cc(OC)c(Cl)cc2N1 | 7.2 | 0.48 | 16.9 | 38 | 8.1 | 85.3 | –
27 | O=S1(=O)NC(NC2CCC2)=Nc2cc(Cl)c(Cl)cc21 | 8.4 | 1.25 | 10.1 | 58.1 | 12.6 | – | –
28 | CC(C)CNC1=NS(=O)(=O)c2cc(F)c(F)cc2N1 | 42.3 | 5.68 | >5.3 | 86.9 | > 30 | – | –
